From PubChem
Hits are enriched below; roughly 9.6% of the tested compounds scored in any of these assays.
HCT116 PTEN-null – PTEN-deleted cell growth suppression. HCT116 PTEN-null viability, CellTiter-Glo, 60 h; active compounds read low. actives 1.2% (n = 140,000). viability, % at 10 µM. AID 827;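 active = viability at or below a set limit, 4 SD under the median of all tested compounds, cut at about 3.7% in these data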;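 note: PTEN knockout HCT116 line with beta catenin targeted HCT116 as companion control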
TNAP inh hi DEA – inhibitors of human TNAP at high phosphate acceptor concentration. purified TNAP, CDP-star luminescence, 1 M DEA. inhibition, % at 20 µM. AID 1135. P05186. actives 0.03% (n = 200,000);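 active = over 50% inhibition of tissue-nonspecific alkaline phosphatase at 20 µM in the single-dose screen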;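 note: plate controls were DMSO wells for no effect and EDTA-quenched wells as full inhibition for full effect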
Target sequence (P05186 whole entry, looked up): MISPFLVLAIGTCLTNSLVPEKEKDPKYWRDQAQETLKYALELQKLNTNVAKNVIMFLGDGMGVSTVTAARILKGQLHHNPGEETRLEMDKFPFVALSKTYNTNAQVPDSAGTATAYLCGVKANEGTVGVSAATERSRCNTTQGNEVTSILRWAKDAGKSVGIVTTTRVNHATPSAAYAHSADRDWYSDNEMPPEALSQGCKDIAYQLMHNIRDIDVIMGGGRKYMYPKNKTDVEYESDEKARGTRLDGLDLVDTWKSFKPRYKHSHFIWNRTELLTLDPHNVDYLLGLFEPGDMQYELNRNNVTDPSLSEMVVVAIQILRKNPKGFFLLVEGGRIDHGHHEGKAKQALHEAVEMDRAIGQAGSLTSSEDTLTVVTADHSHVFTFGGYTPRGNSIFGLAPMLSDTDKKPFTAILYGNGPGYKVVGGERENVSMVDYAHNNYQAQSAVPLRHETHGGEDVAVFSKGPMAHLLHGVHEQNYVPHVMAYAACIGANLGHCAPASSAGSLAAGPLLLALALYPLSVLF
HCT116 bCat-KO – beta-catenin-lacking colon tumor cell growth suppression; HCT116 beta-catenin knockout viability, CellTiter-Glo, 60 h; active compounds read low; viability, % at 10 µM; actives 1.5% (n = 140,000); AID 818;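 active = viability at or under a set limit, the compound median less 4 SD, cut at about 6% in these data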;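 note: 0% = Hyamine 1622 control at 20 µM and 100% = untreated cell control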
TNAP act hi DEA – increases human TNAP activity under high phosphate acceptor concentration. purified TNAP, CDP-star luminescence, 1 M DEA, 30 min; active compounds read high; 0 = EDTA background, 1 = DMSO-only activity. activation factor at 20 µM. 200,000 tested, under 10 active. AID 1136;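 active = activation factor at least 2 at 20 µM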
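Assay system: human TNAP; Input: enzyme diluted 1/800 final; Reagent: CDP-star luminogenic substrate at 100 µM final; Timing: 30 min, room temperature; Signal: luminescence; Evaluation: TNAP activation factor scaled between EDTA and DMSO control wells.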
TNAP inh noacc – inhibitors of human TNAP without phosphate acceptor | inhibition, % at 20 µM | P05186 | actives 0.26% (n = 200,000) | purified TNAP, CDP-star luminescence, 30 min | AID 1012;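 active = tissue-nonspecific alkaline phosphatase inhibition above about 50% at 20 µM in the single-dose screen, limit read from the data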;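 note: 0% = DMSO negative control and 100% = EDTA positive control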
Lmaj promast – inhibitors of Leishmania major promastigote growth. Leishmania major promastigotes, resazurin fluorescence viability. inhibition, % at 10 µM. actives 9% (n = 200,000); in the data active = inhibition above about 50%;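 note: promastigotes grown with compound for 44 hours at 28 °C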
Numbers without * were called inactive; . = no result shown.

SMILES	HCT116 PTEN-null	TNAP inh hi DEA	HCT116 bCat-KO	TNAP act hi DEA	TNAP inh noacc	Lmaj promast
COc1ccc(C(=O)/C(C#N)=N/Nc2ccccc2[N+](=O)[O-])cc1	21	17	17	0.8	10	5
O=C(N/N=C1\CCc2ccccc21)c1ccncc1	102	0	90	1	13	-5
O=[N+]([O-])c1ccc(NC(=S)NCCc2ccc(Cl)cc2)cc1	2.9*	6	3.5*	0.9	2	91*
O=C(Cc1ccccc1)N/N=C/c1ccccc1OCc1ccc(Cl)cc1	37	-4	41	1	-18	2
Cn1c(=O)oc2cc(S(=O)(=O)NCCC(=O)Nc3ccc4c(c3)OCCO4)ccc21	91	-1	110	1	-14	-7
Cc1cc2nc(-c3ccc(NC(=O)C(C)C)cc3)oc2cc1C	98	-3	97	1	-12	90*
N=C1C(c2ccccc2)=C(O)CN1CCCO	.	-3	.	1	-11	-6
N#CCCN(C(=O)CSc1ccc2c(c1)OCCO2)c1ccc(F)cc1	94	-8	86	1.1	-13	87*
COc1ccc(N2CCN(C(CNS(=O)(=O)c3cccs3)c3cccnc3)CC2)cc1 (stereo not given)	101	-6	100	1.1	-13	98*
C1=Nc2c(Nc3ccccc3)ncnc2Oc2ccccc21	74	-4	74	1	-3	7
Oc1ccccc1-c1cc(-c2ccc3c(c2)OCCO3)n[nH]1	43	-3	23	1	-14	27
COc1ccc(NC(=O)c2cccs2)cc1OC	81	-4	103	1	-11	-1
O=C(CSc1nnc(-c2ccccc2)c(-c2ccccc2)n1)Nc1ncc(Cl)cc1Cl	79	3	77	1	-30	41
CCn1c(=N)c(C(=O)NC)cc2c(=O)n3cccc(C)c3nc21	.	-2	.	1	-10	.
Cc1ccc(N(C(=O)CCC(=O)Nc2cc(C)on2)C(C(=O)NC2CCCC2)c2cccs2)cc1 (stereo not given)	95	-6	83	1.1	-8	54*
COC(=O)c1cc(C(=O)OC)cc(-n2c(C)cc(C(=O)COC(=O)CNS(=O)(=O)c3ccc(C)cc3)c2C)c1	90	2	98	1	15	90*
CC1=[N+](C)c2ccc3ccccc3c2C1(C)C	7	-7	13	1.1	-141	93*
Cc1ccc(OCC(=O)Nc2ccc3c(c2)OCO3)c([N+](=O)[O-])n1	99	-7	95	1.1	-3	55*
Cc1ccc(-c2nc(SCC(=O)Nc3cc(S(=O)(=O)N4CCCCC4)ccc3Cl)n[nH]2)cc1	65	-2	72	1	-1	58*
C=CCn1c(O)c(N=NC(=S)Nc2cccc(C)c2)c2ccccc21	14	16	13	0.8	26	99*
NNC1=N[C@H]2CS(=O)(=O)C[C@H]2S1	91	2	99	1	-9	-4
CN(C)c1ccc(-c2nc3n(n2)C(c2cccnc2)C2=C(CC(C)(C)CC2=O)N3)cc1 (stereo not given)	93	-2	92	1	-6	92*
CC1(C)CC(=O)C2=C(C1)OC(N)=C(C#N)C21C(=O)N2CCCc3cccc1c32 (stereo not given)	97	-2	96	1	-9	-3
NCCOc1ccccc1Cc1ccccc1	89	-4	76	1	-12	99*
CCOC(=O)N1CCC(NC(=O)c2cc(C(=O)Nc3ccc(S(=O)(=O)N4CCCCC4)cc3)ccc2CO)CC1	.	-3	.	1	-6	0
SMILES	HCT116 PTEN-null	TNAP inh hi DEA	HCT116 bCat-KO	TNAP act hi DEA	TNAP inh noacc	Lmaj promast
O=C(CSc1nc2ccccc2[nH]1)N1CCN(S(=O)(=O)c2ccc(Cl)cc2)CC1	75	-5	82	1.1	-7	64*
CCN(CC)S(=O)(=O)c1ccc(OC)c(NC(=O)CSc2ccccc2)c1	89	-7	101	1.1	-10	99*
CC1CCCN(Cc2csc(N)n2)C1 (stereo not given)	.	-6	.	1.1	-14	-7
Cc1cc(C(=O)CCC(=O)N2CCN(S(=O)(=O)c3cccs3)CC2)c(C)s1	69	-6	75	1.1	-11	88*
Cc1ccc(NS(=O)(=O)c2cc(C(=O)O)ccc2Cl)c(C)c1	93	-4	99	1	-7	-3
N#Cc1ccccc1NC(=O)CSC1=Nc2ccccc2C2CC=NN12 (stereo not given)	.	-2	.	1	-21	17
COc1ccc(C(=O)c2ccccc2)cc1	.	2	.	1	-3	-2
Cc1ccc(NC(=S)N2CCN(C3CCCCC3)CC2)cc1	92	-4	89	1	-13	84*
CCN(Cc1ccncc1)Cc1c(O)ccc2cc(Br)ccc12	.	0	.	1	-11	-2
CCn1cc(CN2CCCC(CO)(Cc3cccc(Cl)c3)C2)cn1 (stereo not given)	.	-2	.	1	-8	92*
Cc1ccc(NC(=O)c2cccs2)cc1S(=O)(=O)Nc1cccc(Cl)c1	39	-2	46	1	-9	51*
Cc1ccc(NNC2CC(=O)N(c3cccc(Cl)c3)C2=O)cc1 (stereo not given)	.	-2	.	1	-4	-4
Cc1ccc(-c2nnc(SCc3ccc(C#N)cc3)n2Cc2ccco2)cc1	74	-8	70	1.1	-10	66*
O=C(Cc1ccc(Cl)c(Cl)c1)Nc1cccc(S(=O)(=O)N2CCOCC2)c1	.	0	.	1	-15	55*
CCN(CC)c1ccc(S(=O)(=O)N2CCOCC2)cc1NC(=O)CN1CCc2ccccc2C1	.	-6	.	1.1	-23	17
Cc1nc2ccccc2c(=O)n1/N=C/c1cn(-c2ccccc2)nc1-c1cccs1	75	-6	75	1.1	-12	56*
Cc1nc(NC(C)C)c2oc3ccccc3c2n1	85	-5	89	1	-11	33
O=C(CSc1nnc(-c2cccnc2)n1Cc1ccco1)Nc1nc(-c2ccc(F)cc2)cs1	61	1	60	1	-2	73*
O=C1CC(c2ccccc2)CC2=C1CN(C1CCCCC1)CN2 (stereo not given)	32	-6	29	1.1	-10	82*
CC(NCc1ccccc1Cl)C(=O)Nc1ccc(S(=O)(=O)N2CCCC2)cc1 (stereo not given)	99	-7	98	1.1	-10	-2
Cc1ccc(CSc2nc3c(c(N(C)C)n2)CCCC3)cc1	54	2	69	1	-8	8
CC(OC(=O)c1cc2sccc2n1C)C(=O)NC(C)(C)C (stereo not given)	.	-4	.	1	-9	0
CN(c1ccccc1C(=O)N1CCN(Cc2ccc3c(c2)OCO3)CC1)S(C)(=O)=O	.	-4	.	1	-15	-4
